# Most compounds without a hit are left out; they make up all but 0.99% or so of the library.
# NSD2 inh: NSD2 histone methyltransferase inhibitors, primary screen, biochemical, AlphaScreen, single concentration, set 2; actives 0.54% (n = 310,000); NSD2 peptide methylation, 120 min; Histone-lysine N-methyltransferase NSD2 (Homo sapiens), O96028; inhibition, % at 12.5 µM; in the data active = inhibition above about 50%
# FN deposit inh: inhibitors of fibronectin matrix deposition, primary screen, AH1F cells, Alexa488-fibronectin fluorescence, plate reader; AH1F fibroblasts, overnight; inhibition, % at 12.6 µM; actives 0.086% (n = 350,000); AID 743247, 2014;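 active = mean inhibition across replicates of 30% or more, regardless of how many single replicates reach that level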;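 note: positive control wells lacked labelled fibronectin entirely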
#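 test system = AH1F fibroblasts assembling fluorescent fibronectin matrix | quantity = 10000 AH1F cells per well | buffer or medium = DMEM plus 2% serum, read in PBS | doses = single dose, pinned | incubation = 1 h cell attachment, overnight exposure to compound and label | detection = fluorescence at 485 nm excitation, 525 nm emission | read-out basis = inhibition from reduced deposited-fibronectin fluorescence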
# CaV13 ICDI inh: Primary screen for inhibitors of IQ motif and Ca2+-dependent inactivation inhibitor domain binding in CACNA1D, Förster resonance energy transfer in living cells, …; HEK cells, CFP/YFP FRET ICDI-IQ, plate reader, 10 min; percent FRET-ratio fall versus neutral wells; actives 0.098% (n = 340,000); inhibition, % at 12.3 µM; AID 743397;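 active = mean replicate inhibition of at least 30% and at least 1% of replicates passing that level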;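 note: 0% = median of the neutral control wells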
# NPR1 activator: GC-A stimulated cGMP production enhancers – HEK293 GC-A cells, cGMP TR-FRET, EC30 ANP, primary screen. actives 0.14% (n = 370,000). Atrial natriuretic peptide receptor 1 (Homo sapiens), P16066. activation, % at 10 µM. 0% at EC30 ANP, 100% saturating ANP; in the data active = activation above about 40%
# Target sequence (P16066 whole entry, looked up): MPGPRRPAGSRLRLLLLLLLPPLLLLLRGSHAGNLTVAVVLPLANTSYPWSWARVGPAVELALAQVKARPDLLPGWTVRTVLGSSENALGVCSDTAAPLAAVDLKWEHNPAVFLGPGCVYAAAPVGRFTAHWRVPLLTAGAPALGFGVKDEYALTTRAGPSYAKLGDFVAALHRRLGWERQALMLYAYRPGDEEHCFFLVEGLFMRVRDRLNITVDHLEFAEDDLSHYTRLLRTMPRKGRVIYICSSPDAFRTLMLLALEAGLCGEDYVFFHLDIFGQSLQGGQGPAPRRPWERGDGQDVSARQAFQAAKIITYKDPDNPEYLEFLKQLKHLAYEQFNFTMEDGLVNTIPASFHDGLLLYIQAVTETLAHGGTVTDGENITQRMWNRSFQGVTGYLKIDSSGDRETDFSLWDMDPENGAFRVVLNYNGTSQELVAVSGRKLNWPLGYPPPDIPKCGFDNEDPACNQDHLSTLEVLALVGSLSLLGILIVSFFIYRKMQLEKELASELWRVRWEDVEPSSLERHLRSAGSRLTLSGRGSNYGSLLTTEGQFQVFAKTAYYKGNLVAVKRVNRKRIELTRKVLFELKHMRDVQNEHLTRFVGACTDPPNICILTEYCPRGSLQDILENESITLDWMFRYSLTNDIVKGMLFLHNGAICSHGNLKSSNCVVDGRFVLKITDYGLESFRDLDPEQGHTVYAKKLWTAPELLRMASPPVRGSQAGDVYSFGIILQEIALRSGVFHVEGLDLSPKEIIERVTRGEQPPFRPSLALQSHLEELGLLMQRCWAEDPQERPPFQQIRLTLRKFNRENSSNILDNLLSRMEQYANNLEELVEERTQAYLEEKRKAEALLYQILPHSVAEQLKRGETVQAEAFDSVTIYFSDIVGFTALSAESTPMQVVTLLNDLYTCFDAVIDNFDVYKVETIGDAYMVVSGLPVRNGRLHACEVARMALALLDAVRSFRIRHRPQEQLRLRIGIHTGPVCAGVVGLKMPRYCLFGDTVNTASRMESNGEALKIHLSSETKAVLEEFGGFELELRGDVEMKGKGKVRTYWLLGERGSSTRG
# CASP6 VEID inh: human caspase-6 inhibitors, primary screen, biochemical, VEID-R110 fluorescence, single point, set 2 | actives 0.53% (n = 350,000) | inhibition, % at 12.5 µM | purified caspase-6, Z-VEID-R110 cleavage fluorescence;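 active = mean inhibition across replicates at least about 35%, with every replicate also reaching that limit, limit read from the data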;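 note: 0% = median of neutral control wells and 100% = no fluorescence left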
# GC-B act: human GC-B receptor activators, primary screen, HEK293 GC-B cells, cGMP TR-FRET, EC30 CNP; Atrial natriuretic peptide receptor 2 (Homo sapiens), P20594; 0% at EC30 CNP, 100% saturating CNP; activation, % at 10 µM; actives 0.11% (n = 370,000); AID 1920062, 2024;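 active = activation at 10 µM reaching about 35% in either raw or pattern-adjusted values, limit read from the data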
# Alpha artifact: AlphaScreen signal interference with preloaded methylated product, dose response, artefact control for NSD2 inhibitor project, biochemical, cherry-picked samples; shares compounds with NSD2 inh; AC35, µM (series often up to 10 µM), for the others: at the top dose activity change, negative = signal loss; AlphaScreen artifact counterscreen, preloaded methylated H4 peptide; AID 1053174, 2014; actives 9.4% (n = 1,500); call rule not given here
# Active calls of the source: *; · = no result given.
SMILES,NSD2 inh,FN deposit inh,CaV13 ICDI inh,NPR1 activator,CASP6 VEID inh,GC-B act,Alpha artifact
O=C(OCc1ccc([N+](=O)[O-])cc1)c1cc(=O)c2ccccc2o1,115*,3,-2,-5,2,-9,-1%
COC(=O)c1ccc(-n2nnnc2SCC(=O)NCc2cccc(C(=O)O)c2)cc1,107*,-1,-5,1,·,-3,3%
COc1ccc(CCNC(=O)CSc2cn(Cc3ccccc3)c3ccccc23)cc1OC,·,9,-6,-13,0,-3,·
COC(=O)CCCC1=CC2=CC(=O)C(C)(OC(=O)c3cccs3)C(=O)C2=CN1Cc1ccccc1 (stereo unspecified),·,-24,-4,5,7,0,·
O=C(Nc1ccc(NC(=O)c2cccs2)cc1)c1cccs1,-2,1,-3,1,0,-4,·
COc1cc(/C=C/c2nc3ccccc3c(=O)[nH]2)cc(Cl)c1O,82*,1,-8,-4,6,-9,-6%
CCC(=O)N1[C@@H](CO)[C@H](c2ccc(-c3ccccc3OC)cc2)C12CN(C(C)=O)C2,·,·,·,·,-1,·,·
Cc1nn(CC(=O)Nc2nnc(C(C)C)s2)c(=O)c2ccccc12,59*,6,-3,0,1,3,-1%
O=C(O)c1ccc(-n2cccc2/C=N\NC(=O)c2cc3cc(Br)ccc3o2)cc1,58*,-6,-2,-6,64*,-1,-17%
COc1cccc(/C(O)=C2\C(=O)C(=O)N(c3ccccn3)C2c2ccccc2OC)c1 (stereo unspecified),-1,5,-4,-1,·,-2,·
O=C(O)CSc1cc(NS(=O)(=O)c2ccc(Br)cc2)c2ccccc2c1O,107*,6,-2,1,95*,0,-6%
Cc1ccc(S(=O)(=O)N(C)C[C@H]2Oc3ccc(NC(=O)Nc4cccc5ccccc45)cc3CC(=O)N([C@@H](C)CO)C[C@H]2C)cc1,·,20,·,·,-1,·,·
COC(=O)Nc1ccc2c(c1)N(C(=O)CCN(C)C)c1ccccc1CC2,105*,-3,-2,-1,1,-6,-3%
CC(C)(C)c1ccc(C(=O)NNc2cc(N3CCCCC3)nc(N3CCCCC3)n2)cc1,·,·,-8,-6,·,-2,·
O=C(CCCCCN1C(=O)C2C3C=CC(C3)C2C1=O)Nc1ccc(Cl)cc1 (stereo unspecified),-4,·,·,-1,·,0,·
O=C(Cc1csc(N2CCOCC2)n1)N/N=C/c1ccc(O)c(O)c1O,77*,-6,7,-3,19,0,-9%
CO[C@H]1CN(C)C(=O)c2cc(NS(=O)(=O)c3ccc(C)cc3)ccc2OC[C@H](C)N(C)C[C@H]1C,·,-3,·,·,4,·,·
COc1cccc(-c2ccc([C@H]3[C@H](CO)N4C(=O)CN(C(=O)NC(C)C)C[C@@H]34)cc2)c1,·,·,·,·,-1,·,·
O=C(Nc1ccccc1)N(CCCN1CCOCC1)Cc1cc2cc3c(cc2[nH]c1=O)OCCO3,2,·,·,3,·,-3,·
COC(=O)c1ccccc1-c1ccc(C(c2c(C)[nH][nH]c2=O)c2c(C)[nH][nH]c2=O)o1,196*,·,-7,4,42*,9,1%
CNCCCC1Sc2ccccc2Oc2ccccc21 (stereo unspecified),72*,1,-5,-17,·,-21,-8%
Oc1cccc(C=NCc2ccccc2)c1,159*,·,-6,3,·,6,9%
COCCNC(=O)C[C@@H]1C[C@H]2c3cc(NS(=O)(=O)c4ccc(F)cc4)ccc3O[C@H]2[C@H](CO)O1,·,-19,·,·,·,·,·
Cc1cc(=O)[nH]c(COc2ccccc2)n1,55*,·,-1,0,·,-3,-5%
CS(=O)(=O)N1C[C@@H]2C(c3ccc(Br)cc3)[C@H](C1)N2CC(F)(F)F (stereo partly specified),·,-1,·,·,·,·,·
SMILES,NSD2 inh,FN deposit inh,CaV13 ICDI inh,NPR1 activator,CASP6 VEID inh,GC-B act,Alpha artifact
Cc1ccc(-c2cc(C(=O)N/N=C/c3ccc(Cl)cc3)n[nH]2)o1,7,3,-3,2,2,-2,·
COc1cc(C(=O)OCC(=O)NC2CCCC2)cc(NC(=O)c2ccco2)c1OC,6,2,-5,-3,·,1,·
CN1CCN(C(=O)C(=O)c2cn(CC(=O)N3CCOCC3)c3ccccc23)CC1,-2,-5,-11,5,1,0,·
O=C(COC(=O)c1ccccc1F)NC1CC1,52*,9,-4,5,1,6,2%
C[C@@H]1CN([C@H](C)CO)C(=O)c2cc(NS(=O)(=O)c3cccs3)ccc2O[C@@H](C)CCCCO[C@H]1CN(C)C(=O)Nc1ccc(F)cc1,·,·,·,·,2,·,·
Cc1ccccc1NC(=S)Nc1cccc2cnccc12,104*,-3,-1,-2,17,2,6%
O=c1c2ccccc2sn1-c1ccc(F)cc1,·,20,-5,8,-1,9,·
COCC(=O)Nc1ccc2c(c1)OC[C@H](C)N(CC1CC1)C[C@@H](C)[C@H](OC)CN(C)C2=O,·,-4,·,·,·,·,·
C[C@H]1CN([C@@H](C)CO)C(=O)Cc2cc(NC(=O)Nc3ccc(C(F)(F)F)cc3)ccc2O[C@@H]1CN(C)Cc1ccc(C(=O)Nc2ccccc2N)cc1,·,·,·,·,1,·,·
O=C(CNC(=O)c1ccco1)NCC(=O)OCc1ccccc1Cl,56*,0,-7,-1,2,3,-2%
C=CCn1c(SCC(=O)Nc2ccccc2OC)nc2c([nH]c3ccccc32)c1=O,-1,·,·,-4,-2,-4,·
COc1ccc(Cc2ccccc2C(=O)O)cc1,50*,6,-7,0,-2,3,1%
COCC#Cc1cnc2c(c1)C(=O)N([C@@H](C)CO)C[C@H](C)[C@H](CN(C)C)O2,·,11,·,·,1,·,·
O=C1C=C(O)c2[nH]c(=O)ccc2C1=O,94*,-6,-6,-7,84*,-2,1%
COc1ccc(OC)c(NC(=O)Nc2c(O)ccc3ccccc23)c1,5,-1,-19,-5,2,-8,·
CS(=O)(=O)N(CC(=O)NCc1ccc2c(c1)OCO2)c1cccc(Cl)c1,106*,-5,-1,0,0,2,-2%
O=C(CN1CCOCCOCCN(CC(=O)Nc2ccccc2)CCOCC1)Nc1ccccc1,166*,-6,-4,1,·,7,0%
